In data set [1] the target is T1, Neuronal acetylcholine receptor; alpha3/beta4 (Rattus norvegicus, UniProt P04757+P12392). The data set can be described thus: Agonist activity at rat alpha3beta4 nACHR expressed in HEK293 cells assessed as […] by liquid scintillation counting analysis. The class given is cell-based.
Data set [2] addresses T2, Neuronal acetylcholine receptor; alpha4/beta2 (Homo sapiens, UniProt P17787+P43681). The data set can be described thus: Agonist activity at human alpha4beta2 nACHR expressed in HEK293 cells assessed as […] by liquid scintillation counting analysis. The class given is cell-based.
The species named for data set [3] is Rattus norvegicus. The data set can be described thus: Selectivity ratio of Ki for rat alpha3beta4 nACHR to rat alpha4beta2 nACHR.
The species entered for data set [4] is Rattus norvegicus. Nature of the data set: Displacement of [3H]-Epibatidine from rat nACHR fore-brain by liquid scintillation counting analysis. On the technique in general: Displacement assays read how much labelled ligand stays bound in the presence of the test substance.
In data set [5] the target is T1, Neuronal acetylcholine receptor; alpha3/beta4. Nature of the data set: Desensitization of rat alpha3beta4 nACHR expressed in HEK293 cells assessed as inhibition of 86Rb+ efflux preincubated for 10 mins measured after 2 hrs by liquid scintillation counting analysis. It counts as cell-based.
The species entered for data set [6] is Rattus norvegicus. Nature of the data set: Selectivity ratio of Ki for rat alpha7 nACHR to rat alpha4beta2 nACHR.
Data set [7] concerns the target Neuronal acetylcholine receptor; alpha4/beta2 (Rattus norvegicus) (UniProt P09483+P12390). The data set can be described thus: Ratio of (-)-nicotine Ki to compound Ki for rat alpha4beta2 nACHR. It counts as protein-complex assay.
Data set [8] addresses T2, Neuronal acetylcholine receptor; alpha4/beta2. The data set can be described thus: Agonist activity at human alpha4beta2 nACHR expressed in HEK293 cells assessed as […] by liquid scintillation counting analysis relative to nicotine. It counts as cell-based.
In data set [9] the test system is Rattus norvegicus. The data set can be described thus: Reduction of alcohol intake in sc dosed alcohol-preferring rat after 2 to 24 hrs relative to vehicle-treated control. It counts as functional, organism-based. The procedure, abridged: (§1)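 Adult male selectively bred alcohol-preferring (P) rats with two-bottle access (water, alcohol) in Richter tubes, 12:12 light–dark, 22 °C. After stable baseline, single s.c. injection of 0.33, 1 or 3 mg/kg or vehicle; alcohol and water intake (g/kg) read at 2, 4, 6 and 24 h. Crossover, random assignment, ≥3 days between injections, n = 18; mean ± SEM.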

For data set [10], the system named is Mustela putorius furo. The data set can be described thus: Toxicity in ferret assessed as induction of stereotypical behavior at 1 to 30 mg/kg, sc measured for 60 mins. The class given is organism-based. Also noted: dose 1-30 mg/kg, route subcutaneous. To be noted: in vivo, 1 h. Summed up:
(§2)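 Male ferrets (0.9–1.5 kg), food withheld overnight, water ad libitum. After 30 min acclimation alone in an enclosure, single s.c. subscapular injection (1–30 mg/kg in 0.9% saline); emetic episodes and nausea-related stereotypical behaviours (gagging, licking, backward walking) scored by 60 min observation with video recording; n = 6.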

The subject of data set [11] is Rattus norvegicus. Nature of the data set: Reduction of alcohol intake in alcohol-preferring rat at 1 mg/kg, sc after 24 hrs. It counts as functional, organism-based. Also noted: dose 1 mg/kg. Summed up:
as §1

Data set [12] concerns Mustela putorius furo. Nature of the data set: Toxicity in ferret assessed as induction of emetic episodes at 1 to 30 mg/kg, sc measured for 60 mins. The class given is organism-based. Also noted: dose 1-30 mg/kg, route subcutaneous. To be noted: in vivo, 1 h. Summed up: as §2
Data set [13] has as its system Rattus norvegicus. The data set can be described thus: Reduction of alcohol intake in alcohol-preferring rat at 3 mg/kg, sc after 6 to 24 hrs. The class given is functional, organism-based. Also noted: dose 3 mg/kg. The procedure, abridged:
as §1

Data set [14] has as its system Rattus norvegicus. Nature of the data set: Reduction of alcohol intake in alcohol-preferring rat at […], sc after 2 to 24 hrs. It counts as functional, organism-based. Also noted: dose 0.33 mg/kg.
Data set [15] has as its target T1, Neuronal acetylcholine receptor; alpha3/beta4. Nature of the data set: Displacement of [3H]-Epibatidine from rat alpha3beta4 nACHR expressed in HEK293 cell membranes by liquid scintillation counting analysis. Also noted: species or system Membrane.
Data set [16] concerns Mustela putorius furo. The data set can be described thus: Toxicity in ferret assessed as induction of retching at 0.5 mg/kg, sc measured for 60 mins. It counts as organism-based. The arrangement: dose 0.5 mg/kg, route subcutaneous. The following applies: in vivo, 1 h. The procedure, abridged:
(§3)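 Male ferrets (0.9−1.5 kg), food withheld overnight, water ad libitum. Drug in 0.9% saline, given subcutaneously in the subscapular region after a 30 min acclimation in an individual polycarbonate enclosure. Emesis and nausea-linked behaviours (retching, oral stereotypy, backward walking, locomotion) were scored by 60 min observation with video recording. Affected animals were then given granisetron plus dexamethasone 1 mg/kg i.p.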

In data set [17] the test system is Mustela putorius furo. Nature of the data set: Toxicity in ferret assessed as reduction in locomotor behavior at 0.5 mg/kg, sc measured 1.05 mins to 1 hr post injection. It counts as organism-based. Also noted: dose 0.5 mg/kg, route subcutaneous. The following applies: in vivo. Summed up:
as §3

In data set [18] the test system is Mustela putorius furo. Nature of the data set: Toxicity in ferret assessed as increase in breathing at 0.5 mg/kg, sc measured for 60 mins. The arrangement: dose 0.5 mg/kg, route subcutaneous. The following applies: in vivo, 1 h. The class given is organism-based. Summed up:
as §3

For data set [19], the system named is Mustela putorius furo. The data set can be described thus: Toxicity in ferret assessed as cessation of movement at 0.5 mg/kg, sc measured for 60 mins. The class given is organism-based. Also noted: dose 0.5 mg/kg, route subcutaneous. The following applies: in vivo, 1 h. The procedure, abridged:
as §3

Data set [20] deals with Mustela putorius furo. Nature of the data set: Toxicity in ferret assessed as induction of licking behavior at 0.5 mg/kg, sc measured 2.20 mins post injection. The class given is organism-based. Also noted: dose 0.5 mg/kg, route subcutaneous. To be noted: in vivo, 132 s. Summed up: as §3
For data set [21], the system named is Mustela putorius furo. Nature of the data set: Toxicity in ferret assessed as induction of emetic episodes at 0.5 mg/kg, sc measured for 60 mins. To be noted: in vivo, 1 h. The arrangement: dose 0.5 mg/kg, route subcutaneous. The class given is organism-based. The procedure, abridged:
as §3

Data set [22] has as its system Mustela putorius furo. Nature of the data set: Toxicity in ferret assessed as backward walking episodes at 0.5 mg/kg, sc measured 2.20 mins post injection. The class given is organism-based. Also noted: dose 0.5 mg/kg, route subcutaneous. To be noted: in vivo, 132 s. Summed up:
as §3

In data set [23] the target is T2, Neuronal acetylcholine receptor; alpha4/beta2. Nature of the data set: Desensitization of human alpha4beta2 nACHR expressed in HEK293 cells assessed as inhibition of 86Rb+ efflux preincubated for 10 mins measured after 2 hrs by liquid scintillation counting analysis. It counts as cell-based.
Data set [24] deals with Neuronal acetylcholine receptor; alpha3/beta4 (Rattus norvegicus) (UniProt P04757+P12392). Nature of the data set: Agonist activity at rat alpha3beta4 nACHR expressed in HEK293 cells assessed as stimulation of 86Rb+ efflux after 2 hrs by liquid scintillation counting analysis relative to nicotine. It counts as cell-based.

Each structure is given as a SMILES string. Active and inactive are the calls of the source. No cut-off for these calls is given here.

T2 sequence (P17787 whole entry): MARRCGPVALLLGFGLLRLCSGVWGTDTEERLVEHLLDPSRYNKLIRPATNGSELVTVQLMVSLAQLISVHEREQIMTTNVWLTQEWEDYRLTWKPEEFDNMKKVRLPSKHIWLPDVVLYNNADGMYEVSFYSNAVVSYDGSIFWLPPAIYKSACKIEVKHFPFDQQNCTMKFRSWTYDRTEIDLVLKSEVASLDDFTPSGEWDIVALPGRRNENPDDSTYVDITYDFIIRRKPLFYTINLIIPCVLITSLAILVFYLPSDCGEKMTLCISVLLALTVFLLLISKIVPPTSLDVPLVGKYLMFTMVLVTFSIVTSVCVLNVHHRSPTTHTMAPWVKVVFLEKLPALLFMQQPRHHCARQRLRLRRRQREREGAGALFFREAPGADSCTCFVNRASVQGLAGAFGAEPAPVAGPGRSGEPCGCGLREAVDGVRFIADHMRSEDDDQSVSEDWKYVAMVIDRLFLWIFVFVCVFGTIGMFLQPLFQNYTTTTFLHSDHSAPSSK
T2 sequence (P43681 whole entry): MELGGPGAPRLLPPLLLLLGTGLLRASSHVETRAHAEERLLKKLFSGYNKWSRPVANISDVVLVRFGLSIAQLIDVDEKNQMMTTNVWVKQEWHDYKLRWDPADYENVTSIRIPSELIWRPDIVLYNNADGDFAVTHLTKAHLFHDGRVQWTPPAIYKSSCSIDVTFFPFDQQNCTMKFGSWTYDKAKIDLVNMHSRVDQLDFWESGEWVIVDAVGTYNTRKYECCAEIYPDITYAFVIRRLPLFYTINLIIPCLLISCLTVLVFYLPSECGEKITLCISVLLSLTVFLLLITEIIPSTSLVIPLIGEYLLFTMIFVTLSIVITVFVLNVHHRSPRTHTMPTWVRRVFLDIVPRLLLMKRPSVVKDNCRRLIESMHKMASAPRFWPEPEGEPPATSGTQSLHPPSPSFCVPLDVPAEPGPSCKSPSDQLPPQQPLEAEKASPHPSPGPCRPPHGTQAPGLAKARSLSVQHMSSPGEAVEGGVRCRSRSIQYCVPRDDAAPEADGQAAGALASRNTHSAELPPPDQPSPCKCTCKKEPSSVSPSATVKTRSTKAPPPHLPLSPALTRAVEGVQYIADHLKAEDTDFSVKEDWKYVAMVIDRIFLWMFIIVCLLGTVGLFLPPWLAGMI
T1 sequence (P04757 whole entry): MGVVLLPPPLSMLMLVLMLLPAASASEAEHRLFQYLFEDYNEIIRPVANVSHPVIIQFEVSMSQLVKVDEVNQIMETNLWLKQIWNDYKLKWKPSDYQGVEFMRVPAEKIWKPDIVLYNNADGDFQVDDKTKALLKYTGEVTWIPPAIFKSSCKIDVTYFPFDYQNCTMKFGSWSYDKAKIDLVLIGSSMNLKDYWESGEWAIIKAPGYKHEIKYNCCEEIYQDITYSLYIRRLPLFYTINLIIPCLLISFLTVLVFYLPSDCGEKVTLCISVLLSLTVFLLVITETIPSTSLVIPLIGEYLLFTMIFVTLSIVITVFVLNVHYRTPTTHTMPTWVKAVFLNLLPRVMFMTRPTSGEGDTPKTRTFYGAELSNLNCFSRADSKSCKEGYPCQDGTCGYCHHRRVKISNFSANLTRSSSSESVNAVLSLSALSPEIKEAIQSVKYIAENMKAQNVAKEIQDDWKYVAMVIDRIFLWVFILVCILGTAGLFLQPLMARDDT
T1 sequence (P12392 whole entry): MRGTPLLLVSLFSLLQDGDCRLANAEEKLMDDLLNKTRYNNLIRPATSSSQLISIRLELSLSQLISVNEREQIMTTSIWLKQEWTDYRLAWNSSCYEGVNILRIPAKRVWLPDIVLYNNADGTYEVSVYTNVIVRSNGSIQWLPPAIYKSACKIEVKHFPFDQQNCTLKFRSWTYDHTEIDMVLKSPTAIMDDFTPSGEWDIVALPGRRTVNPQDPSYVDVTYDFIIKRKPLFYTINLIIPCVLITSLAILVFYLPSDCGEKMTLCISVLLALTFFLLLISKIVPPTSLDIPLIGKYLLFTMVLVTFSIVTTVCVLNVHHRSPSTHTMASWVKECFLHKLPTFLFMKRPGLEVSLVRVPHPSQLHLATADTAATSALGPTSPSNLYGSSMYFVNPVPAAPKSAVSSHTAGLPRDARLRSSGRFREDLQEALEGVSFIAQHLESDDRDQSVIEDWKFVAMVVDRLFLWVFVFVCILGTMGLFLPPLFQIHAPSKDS

In general, EC50 refers to the concentration at which the effect is half-maximal. As usually defined, the IC50 is the concentration needed to halve the response being measured. Consider `Cc1ncc(C#CCCCCCl)cc1OC[C@@H]1CCN1`, for which the EC50 entry in data set [1] (hek293) and in data set [2] (hek293) was “Not Active” in each case. The Ratio Ki in the data set filed under Rattus norvegicus [3] was found to be 17000; in the data set filed under Rattus norvegicus [4], 32; in the data set listed under Rattus norvegicus [6], 13000. For the same compound, in data set [5], the IC50 was > 10 µM.
In general, Emax refers to the size of the effect at its maximum, as opposed to the concentration needed. `Cc1ncc(C#CCCCCO)cc1OC[C@@H]1CCN1`: the Ratio Ki is 2 in [7], 70000 in the data set listed under Rattus norvegicus [3] and 40000 in the data set listed under Rattus norvegicus [6]. Moreover, the Emax in data set [8] is 20%. In addition, the EC50 entry in data set [1] (hek293) was “Not Active”; in data set [2] (read-out: EC50), 0.45 µM. Moreover, in data set [5], the IC50 is > 10 µM.
In the case of `Cc1ncc(C#CCCCCF)cc1OC[C@@H]1CCN1`, the EC50 entry in data set [1] (hek293) and in [2] (hek293) was “Not Active” in each case. The IC50 in data set [5] is > 10 µM.
In the case of `CCCCC#Cc1cnc(C)c(OC[C@@H]2CCN2)c1`, the values for the Activity entry with Rattus norvegicus [9], with Mustela putorius furo [10] and with Mustela putorius furo [12] were “Dose-dependent effect”, “Non-toxic” and “Non-toxic”, respectively. For the same compound, the Emax in data set [8] came out at 15%. For the same compound, the EC50 entry in data set [1] (hek293) is reported as “Not Active”. Moreover, the result with Rattus norvegicus [11] and in the data set with Rattus norvegicus [13] was Active. For the same compound, the Ratio Ki was determined as 19000 in the data set filed under Rattus norvegicus [3] and 7800 in the data set filed under Rattus norvegicus [6]. Further, the result in the data set with Rattus norvegicus [14] was inactive. Besides, the IC50 in [5] was > 10 µM.
By Ki is commonly meant the equilibrium dissociation constant of an inhibitor or competing ligand from its target. Turning to `CCCCC#Cc1cnc(C(F)(F)F)c(OC[C@@H]2CCN2)c1`, in the data set filed under Rattus norvegicus [4], the Ratio Ki was > 100000. Besides, in data set [15], the Ki was > 100 µM.
In the case of `c1cnc2cc3c(cc2n1)[C@@H]1CNC[C@H]3C1` [VARENICLINE], the Activity result is on record as “Toxic” in the data set on Mustela putorius furo [16]; “Toxic” with Mustela putorius furo [17]; “Toxic” in the data set on Mustela putorius furo [18]; “Toxic” in the data set on Mustela putorius furo [19]; “Toxic” in the data set on Mustela putorius furo [20]; “Non-toxic” in the data set on Mustela putorius furo [21]. In addition, in the data set with Mustela putorius furo [22], the Activity result was “Toxic”. In addition, the EC50 in data set [1] (read-out: EC50) turned out to be 21 µM.
With `Cc1ncc(C#CC2CC2)cc1OC[C@@H]1CCN1`, the Emax in data set [8] was 17%. For the same compound, the EC50 entry in [1] (hek293) is recorded as “Not Active”. Further, the Ratio Ki in the data set filed under Rattus norvegicus [3] and in the data set filed under Rattus norvegicus [6] was 16000 each time. Also, the IC50 in [5] is > 10 µM.
For the compound `OCCCCC#Cc1cncc(OC[C@@H]2CCN2)c1`, the IC50 in [23] was determined as 0.011 µM. In addition, the Emax in data set [24] worked out at 12%. The EC50 in [1] (read-out: EC50) was determined as 30 µM. Also, the values for the Ratio Ki in the data set filed under Rattus norvegicus [3] and in the data set filed under Rattus norvegicus [6] were 31000 and 11000, respectively.
In the case of `CCCCC#Cc1cnc(C)c(OC[C@@H]2CCCN2)c1`, the EC50 result in data set [1] (hek293) and in data set [2] (hek293) was “Not Active” in each case.

For the origin of these results see ChEMBL document CHEMBL2321838, “Chemistry and pharmacological studies of 3-alkoxy-2,5-disubstituted-pyridinyl compounds as novel selective α4β2 nicotinic acetylcholine receptor ligands that reduce alcohol intake in rats” (J Med Chem, 2013).
